Results published in ChEMBL document CHEMBL1150214, “Isolation, synthesis, and structure-activity relationships of bioactive benzoquinones from Miconia lepidota from the Suriname rainforest” (J Nat Prod, 2001).
Values after ≈ are worked out from the molar mass of the structure shown.

What was measured:
Saccharomyces cerevisiae [1] = assay: Antifungal activity against Saccharomyces cerevisiae 7 assessed as concentration required to generate kill-zone of 12 mm in diameter; type: functional
Method in brief: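 Mutant S. cerevisiae Sc-7 on an agar-based gel, incubated […] with samples. Kill-zone diameters measured; IC12 (µg/mL) is the concentration giving a 12 mm zone. Standard deviations come from three separate experiments.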

Saccharomyces cerevisiae [2] = assay: Antifungal activity against Saccharomyces cerevisiae 1138 assessed as concentration required to generate kill-zone of 12 mm in diameter after 48 hrs; type: functional
Method in brief: (§1)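 Mutant S. cerevisiae strains on an agar-based gel, incubated 48 h with samples. Inhibition zones measured; IC12 (µg/mL) is the concentration producing a 12 mm diameter kill zone. Values with standard deviations come from three separate experiments.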

Saccharomyces cerevisiae [3] = assay: Antifungal activity against Saccharomyces cerevisiae 1140 assessed as concentration required to generate kill-zone of 12 mm in diameter after 48 hrs; type: functional; method in brief: as §1
Saccharomyces cerevisiae [4] = assay: Antifungal activity against Saccharomyces cerevisiae 1353 assessed as concentration required to generate kill-zone of 12 mm in diameter after 48 hrs
A2780 = assay: Cytotoxicity against human A2780 cells; type: functional, cell-based
M109 = assay: Cytotoxicity against mouse M109 cells; type: functional, cell-based
Method in brief: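 In vitro antitumor cytotoxicity in murine Madison Lung Carcinoma (M109) cells, run at Bristol-Myers Squibb; value given as IC50 in µg/mL.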

Molecule	Activity (Saccharomyces cerevisiae [1]) [µg/mL]	Activity (Saccharomyces cerevisiae [2]) [µg/mL]	Activity (Saccharomyces cerevisiae [3]) [µg/mL]	Activity (Saccharomyces cerevisiae [4]) [µg/mL]	IC50 (A2780) [µg/mL]	IC50 (M109) [µg/mL]
COC1=CC(=O)C=C(C)C1=O	530	580	630	830		
CCCCCCCCCCCCCCCCCCCC1=CC(=O)C=C(OC)C1=O	>2000	>2000	>2000	>2000		
CCCCC1=CC(=O)C=C(OC)C1=O	80	220	150	210	3.2 (≈ 16.5 µM)	
NYSTATIN		14	13			
CCCCCCCCCCC1=CC(=O)C=C(OC)C1=O	3	380	380	380		10 (≈ 35.9 µM)
COC1=CC(=O)C=C(Cc2ccccc2)C1=O	180	460	420	590		
CCCCC(O)C1=CC(=O)C=C(OC)C1=O (centres undefined)	438	536	430	577		
CCCCCC1=CC(=O)C=C(OC)C1=O [Primin]	48	240	170	285	2.9 (≈ 13.9 µM)	10 (≈ 48 µM)
CCCCCCCC1=CC(=O)C=C(OC)C1=O	16	120	130	220	7.9 (≈ 33.4 µM)	10 (≈ 42.3 µM)
CCC1=CC(=O)C=C(OC)C1=O	220	200	140	233		
